For six compounds, MIC results are on record in ChEMBL document CHEMBL3102784, “Salicylanilide diethyl phosphates: synthesis, antimicrobial activity and cytotoxicity” (Bioorg Med Chem, 2014).

Type in all cases: functional
Assay [1] has as its system Mycobacterium tuberculosis. Briefly: Antimycobacterial activity against isoniazid, rifamycin and streptomycin-resistant Mycobacterium tuberculosis 9449/2006 after 21 days. As to conditions: 9449/2006, 504 h. In outline:
(§1)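 Drug-resistant M. tuberculosis strains (MDR, one XDR), inoculum dilution 10^3. MIC by micromethod in Šula's semisynthetic medium at 37 °C, compounds in DMSO, concentration series as for the drug-susceptible strain. Read after 14 and 21 days.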

Assay [2] deals with Mycobacterium tuberculosis. As to the kind of experiment: Antimycobacterial activity against isoniazid, rifamycin, streptomycin, ethambutol, clofazimine, ofloxacin, gentamicin and amikacin-resistant Mycobacterium tuberculosis Praha 131 after 14 days. As to conditions: Praha 131, 336 h. The method, boiled down:
as §1

For assay [3], the system named is Mycobacterium tuberculosis. As to the kind of experiment: Antimycobacterial activity against isoniazid, rifamycin, streptomycin, ethambutol, clofazimine, ofloxacin, gentamicin and amikacin-resistant Mycobacterium tuberculosis Praha 131 after 21 days. Particulars: Praha 131, 504 h. The method, boiled down:
as §1

The subject of assay [4] is Mycobacterium tuberculosis. As to the kind of experiment: Antimycobacterial activity against isoniazid, rifamycin, streptomycin, ethambutol and clofazimine-resistant Mycobacterium tuberculosis Praha 1 after 14 days. As to conditions: Praha 1, 336 h. In outline: as §1
In assay [5] the test system is Mycobacterium tuberculosis. As to the kind of experiment: Antimycobacterial activity against isoniazid, rifamycin, streptomycin, ethambutol and ofloxacin, clofazimine-resistant Mycobacterium tuberculosis Praha 4 after 21 days. As to conditions: Praha 4, 504 h. In outline:
as §1

In assay [6] the test system is Mycobacterium tuberculosis. Briefly: Antimycobacterial activity against isoniazid, rifampicin, rifabutin, streptomycin and ethambutol-resistant Mycobacterium tuberculosis 234/2005 after 21 days. As to conditions: 234/2005, 504 h. In outline:
as §1

Assay [7] has as its system Mycobacterium tuberculosis. Briefly: Antimycobacterial activity against isoniazid, rifamycin and streptomycin-resistant Mycobacterium tuberculosis 9449/2006 after 14 days. As to conditions: 9449/2006, 336 h. In outline: as §1
Assay [8] has as its system Mycobacterium tuberculosis. As to the kind of experiment: Antimycobacterial activity against isoniazid, rifamycin, streptomycin, ethambutol and clofazimine-resistant Mycobacterium tuberculosis Praha 1 after 21 days. As to conditions: Praha 1, 504 h. The method, boiled down:
as §1

Assay [9] deals with Mycobacterium tuberculosis. Briefly: Antimycobacterial activity against isoniazid, rifampicin, rifabutin, streptomycin and ethambutol-resistant Mycobacterium tuberculosis 234/2005 after 14 days. As to conditions: 234/2005, 336 h. In outline:
as §1

In assay [10] the test system is Mycobacterium tuberculosis. Briefly: Antimycobacterial activity against isoniazid, rifamycin, streptomycin, ethambutol and ofloxacin, clofazimine-resistant Mycobacterium tuberculosis Praha 4 after 14 days. As to conditions: Praha 4, 336 h. In outline:
as §1

Converted amounts (≈) assume the structure as drawn.

For the compound `CCOP(=O)(OCC)Oc1cc(Cl)ccc1C(=O)Nc1ccc(C(F)(F)F)cc1`, the MIC in assay [1], in assay [2], in [3], in [4], in assay [5] and in assay [6] was 1 µM (≈ 0.452 µg/mL) in each case. Besides, the MIC in [7], in assay [8], in assay [9] and in assay [10] was 1 µM (≈ 0.452 µg/mL) throughout.

With `NNC(=O)c1ccncc1` [ISONIAZID], the minimal inhibitory concentration (MIC) in assay [1], in assay [2], in assay [3], in assay [4], in assay [5] and in assay [6] was 16 µM (≈ 2.19 µg/mL) throughout. Besides, the MIC in assay [7], in assay [8], in [9] and in assay [10] was 16 µM (≈ 2.19 µg/mL) each time.

For the compound `CCOP(=O)(OCC)Oc1ccc(Br)cc1C(=O)Nc1ccc(Cl)c(Cl)c1`, the MIC in assay [1], in [2], in [3], in assay [4], in assay [5] and in [6] was 1 µM (≈ 0.497 µg/mL) in each case. For the same compound, the minimum inhibitory concentration (MIC) in [7], in assay [8], in assay [9] and in assay [10] was 1 µM (≈ 0.497 µg/mL) each time.

With `CCOP(=O)(OCC)Oc1ccc(Br)cc1C(=O)Nc1ccc(C(F)(F)F)cc1`, the MIC in assay [1], in assay [2], in assay [3], in assay [4], in assay [5] and in assay [6] was 1 µM (≈ 0.496 µg/mL) each time. The MIC in assay [7], in [8], in [9] and in assay [10] was 1 µM (≈ 0.496 µg/mL) each time.

For the compound `CCOP(=O)(OCC)Oc1ccc(Cl)cc1C(=O)Nc1ccc(C(F)(F)F)cc1`, the MIC in [1], in assay [2], in [3], in [4], in assay [5] and in [6] was 1 µM (≈ 0.452 µg/mL) in each case. Further, the MIC in assay [7], in [8], in [9] and in [10] was 1 µM (≈ 0.452 µg/mL) each time.

In the case of `CCOP(=O)(OCC)Oc1ccc(Cl)cc1C(=O)Nc1ccc(Cl)c(Cl)c1`, the minimum inhibitory concentration (MIC) in assay [1], in assay [2], in assay [3], in assay [4], in [5] and in [6] was 1 µM (≈ 0.453 µg/mL) in each case. Also, the MIC in [7], in assay [8], in assay [9] and in assay [10] was 1 µM (≈ 0.453 µg/mL) throughout.
